How the values were obtained:
[1] = Intrinsic clearance in mouse liver microsomes at 1 uM after 60 mins; format: ADME, microsome; settings: read-out: CLH
[2] = Tmax in cynomolgus monkey at 1 to 10 mg/kg administered via oral gavage measured up to 72 hrs post dose; format: ADME, organism-based, Macaca fascicularis; settings: in vivo
Procedure, shortened: (§1)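 Cynomolgus monkeys (five per dose) given single oral gavage doses of 1, 3 or 10 mg/kg; dose levels in different animals, staggered by 3 days. Blood sampled pre-dose and at 0.25, 0.5, 1, 2, 4, 8, 24, 48 and 72 h for plasma compound levels, cytokines (ELISA or Luminex) and gene expression (microarray); clinical signs, body weight and temperature monitored.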

[3] = AUC (0 to last) in cynomolgus monkey at 10 mg/kg administered via oral gavage measured up to 72 hrs post dose; format: ADME, organism-based, Macaca fascicularis; set-up: dose 10 mg/kg, route oral, time 0 - last; settings: in vivo
[4] = Cmax in Sprague-Dawley rat at […], iv or 10 mg/kg, po measured after 1 hr post dose; format: ADME, organism-based; settings: in vivo
[5] = Cmax in guinea pig up to […], iv; format: ADME, organism-based, Cavia porcellus; set-up: dose 4.9 mg/kg, route intravenous; settings: in vivo
[6] = Tmax in cynomolgus monkey at 1 mg/kg administered via oral gavage measured up to 72 hrs post dose; format: ADME, organism-based, Macaca fascicularis; settings: in vivo; procedure, shortened: as §1
[7] = Intrinsic clearance in dog liver microsomes at 1 uM after 60 mins; format: ADME, Canis lupus familiaris, microsome; settings: read-out: CLH
[8] = Cmax in C57Bl/6 mouse liver at 1 mg/kg, po measured after 0.5 hrs by LC-MS analysis; format: ADME, organism-based; set-up: dose 1 mg/kg, route oral
Procedure, shortened: (§2)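 Female fasted C57Bl/6 mice, nine per dose, got a single oral dose of 0.3, 1, 3 or 10 mg/kg. Blood was drawn at 0.5 h. Three mice per group were sacrificed at 1, 2 or 4 h for plasma and liver compound levels by LC-MS, and mean maximum levels are reported.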

[9] = Cmax in C57Bl/6 mouse plasma at 0.3 mg/kg, po measured after 0.5 hrs by LC-MS analysis; format: ADME, organism-based; set-up: dose 0.3 mg/kg, route oral; procedure, shortened: as §2
[10] = Cmax in cynomolgus monkey at 1 mg/kg administered via oral gavage measured up to 72 hrs post dose; format: ADME, organism-based, Macaca fascicularis; set-up: dose 1 mg/kg, route oral; settings: in vivo
[11] = Cmax in C57Bl/6 mouse plasma at 10 mg/kg, po measured after 0.5 hrs by LC-MS analysis; format: ADME, organism-based; set-up: dose 10 mg/kg, route oral; procedure, shortened: as §2
Liver = experiment: Drug level in Sprague-Dawley rat liver at […], iv or 10 mg/kg, po; format: ADME, organism-based; settings: in vivo, BLD = below limit of detection
[12] = Intrinsic clearance in mouse hepatocytes assessed per million cells at 1 uM up to 120 mins; format: ADME, cell-based, Hepatocyte; settings: read-out: CLH
[13] = Tmax in cynomolgus monkey at 3 mg/kg administered via oral gavage measured up to 72 hrs post dose; format: ADME, organism-based, Macaca fascicularis; settings: in vivo; procedure, shortened: as §1
[14] = Intrinsic clearance in dog hepatocytes assessed per million cells at 1 uM up to 120 mins; format: ADME, cell-based, Canis lupus familiaris, Hepatocyte; settings: read-out: CLH
[15] = Cmax in C57Bl/6 mouse plasma at 1 mg/kg, po measured after 0.5 hrs by LC-MS analysis; format: ADME, organism-based; set-up: dose 1 mg/kg, route oral; procedure, shortened: as §2
[16] = Tmax in cynomolgus monkey at 10 mg/kg administered via oral gavage measured up to 72 hrs post dose; format: ADME, organism-based, Macaca fascicularis; settings: in vivo; procedure, shortened: as §1
[17] = Cmax in C57Bl/6 mouse liver at 0.3 mg/kg, po measured after 0.5 hrs by LC-MS analysis; format: ADME, organism-based; set-up: dose 0.3 mg/kg, route oral; procedure, shortened: as §2
[18] = Cmax in cynomolgus monkey at 10 mg/kg administered via oral gavage measured up to 72 hrs post dose; format: ADME, organism-based, Macaca fascicularis; set-up: dose 10 mg/kg, route oral; settings: in vivo
[19] = Intrinsic clearance in cynomolgus monkey liver microsomes at 1 uM after 60 mins; format: ADME, Macaca fascicularis, microsome; settings: read-out: CLH
[20] = Tmax in C57Bl/6 mouse plasma at 0.3 to 10 mg/kg, po by LC-MS analysis; format: ADME, organism-based
Procedure, shortened: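 Healthy fasted female C57Bl/6 mice, groups of 9, single oral dose 0.3, 1, 3 or 10 mg/kg. Blood at 0.5 h; three mice per group killed at 1, 2 or 4 h for plasma and liver compound (LC-MS) and ISG expression by RT-qPCR as fold change versus vehicle.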

[21] = Cmax in C57Bl/6 mouse plasma at 3 mg/kg, po measured after 0.5 hrs by LC-MS analysis; format: ADME, organism-based; set-up: dose 3 mg/kg, route oral; procedure, shortened: as §2
[22] = Cmax in C57Bl/6 mouse liver at 3 mg/kg, po measured after 0.5 hrs by LC-MS analysis; format: ADME, organism-based; set-up: dose 3 mg/kg, route oral; procedure, shortened: as §2
[23] = Cmax in dog at 1 mg/kg, po; format: ADME, organism-based, Canis lupus familiaris; set-up: dose 1 mg/kg, route oral; settings: in vivo
[24] = Intrinsic clearance in cynomolgus monkey hepatocytes assessed per million cells at 1 uM up to 120 mins; format: ADME, cell-based, Macaca fascicularis, Hepatocyte; settings: read-out: CLH
[25] = Intrinsic clearance in human hepatocytes assessed per million cells at 1 uM up to 120 mins; format: ADME, cell-based, Hepatocyte; settings: read-out: CLH
[26] = Intrinsic clearance in human liver microsomes at 1 uM after 60 mins; format: ADME, microsome; settings: read-out: CLH
MDR1 = experiment: Apparent permeability across apical to basolateral side in MDCK cells expressing human MDR1 at 5 uM by LC-MS/MS analysis; format: ADME, cell-based, Canis lupus familiaris; settings: dog
Procedure, shortened: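 MDCK cells transfected with human MDR1 were grown as confluent monolayers. 5 µM compound was added apically or basolaterally, with or without the P-gp inhibitor GF120918. Appearance on the opposite side was measured by LC-MS/MS to give Papp; efflux ratio = B→A/A→B without inhibitor.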

[27] = Cmax in cynomolgus monkey at 3 mg/kg administered via oral gavage measured up to 72 hrs post dose; format: ADME, organism-based, Macaca fascicularis; set-up: dose 3 mg/kg, route oral; settings: in vivo
[28] = Tmax in dog at 1 mg/kg, po; format: ADME, organism-based, Canis lupus familiaris; settings: in vivo
[29] = Intrinsic clearance in rat liver microsomes at 1 uM after 60 mins; format: ADME, microsome; settings: read-out: CLH
Rattus norvegicus = experiment: Drug level in Sprague-Dawley rat systemic circulation at […], iv or 10 mg/kg, po; format: ADME, organism-based; settings: in vivo, BLD = below limit of detection
[30] = Ratio of drug uptake in liver to plasma in C57Bl/6 mouse at 0.3 to 10 mg/kg, po by LC-MS analysis; format: ADME, organism-based
Procedure, shortened: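 Healthy fasted female C57Bl/6 mice, 9 per dose group, given a single oral dose of 0.3, 1, 3 or 10 mg/kg. Blood taken at 0.5 h. At 1, 2 or 4 h, three mice per group were sacrificed and plasma and liver compound levels were measured by LC-MS.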

[31] = Plasma concentration in dog at 1 mg/kg, po measured after 4 hrs post dose; format: ADME, organism-based, Canis lupus familiaris
[32] = Cmax in C57Bl/6 mouse liver at 10 mg/kg, po measured after 0.5 hrs by LC-MS analysis; format: ADME, organism-based; set-up: dose 10 mg/kg, route oral; procedure, shortened: as §2
[33] = Intrinsic clearance in rat hepatocytes assessed per million cells at 1 uM up to 120 mins; format: ADME, cell-based, Hepatocyte; settings: read-out: CLH
[34] = Oral bioavailability in cynomolgus monkey at 1 to 10 mg/kg administered via gavage measured up to 72 hrs post dose; format: ADME, organism-based, Macaca fascicularis; settings: in vivo
[35] = Activation of NFkappaB (unknown origin) expressed in HEK293 cells after 6 hrs luciferase reporter gene assay; format: cell-based; settings: human
Procedure, shortened: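 HEK293 cells were transfected with the NFκB-luciferase reporter alone, with no TLR vector, to detect direct NFκB activation.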

[36] = AUC (0 to last) in cynomolgus monkey at 3 mg/kg administered via oral gavage measured up to 72 hrs post dose; format: ADME, organism-based, Macaca fascicularis; set-up: dose 3 mg/kg, time 0 - last, route oral; settings: in vivo

Question: For `Cc1cc(COc2nc(N)nc3ccn(Cc4ccccn4)c23)no1`, which microsomal CLint at 1 µM [1] is on record?
Answer: 55 µL/min/mg

Question: And the Tmax [2]?
Answer: 15 to 120 min

Question: And the AUC(0-t) at 72 h [3]?
Answer: 57.5 ng·h/mL

Question: And the Cmax [4]?
Answer: 314 ng/mL

Question: And the Cmax [5]?
Answer: 9700 ng/mL

Question: And the Tmax [6]?
Answer: 60 to 120 min

Question: What about the microsomal CLint at 1 µM [7] of the same molecule?
Answer: 44 µL/min/mg

Question: And the Cmax [8]?
Answer: 6.3 ng/g

Question: And the Cmax [9]?
Answer: 3.7 ng/mL

Question: What about the Cmax [10] of the same molecule?
Answer: 4.12 ng/mL

Question: And the Cmax [11]?
Answer: 72.9 ng/mL

Question: And the Drug uptake (Liver)?
Answer: Bld

Question: And the hepatocyte CLint at 1 µM [12]?
Answer: 19 µL/min/1e6 cells

Question: What about the Tmax [13] of the same molecule?
Answer: 30 to 120 min

Question: And the hepatocyte CLint at 1 µM [14]?
Answer: 7 µL/min/1e6 cells

Question: And the Cmax [15]?
Answer: 7.1 ng/mL

Question: What about the Tmax [16] of the same molecule?
Answer: 30 to 120 min

Question: And the Cmax [17]?
Answer: 6.8 ng/g

Question: And the Cmax [18]?
Answer: 23.4 ng/mL

Question: And the microsomal CLint at 1 µM [19]?
Answer: 87 µL/min/mg

Question: And the Tmax [20]?
Answer: 30 to 60 min

Question: And the Cmax [21]?
Answer: 2.8 ng/mL

Question: And the Cmax [22]?
Answer: 23 ng/g

Question: What about the Cmax [23] of the same molecule?
Answer: 125 ng/mL

Question: What about the hepatocyte CLint at 1 µM [24] of the same molecule?
Answer: 80 µL/min/1e6 cells

Question: What about the hepatocyte CLint at 1 µM [25] of the same molecule?
Answer: 6 µL/min/1e6 cells

Question: What about the microsomal CLint at 1 µM [26] of the same molecule?
Answer: 25 µL/min/mg

Question: And the Papp A→B at 5 µM (MDR1)?
Answer: 41 ×10⁻⁶ cm/s

Question: And the Cmax [27]?
Answer: 11.2 ng/mL

Question: What about the Tmax [28] of the same molecule?
Answer: 30 min

Question: And the microsomal CLint at 1 µM [29]?
Answer: > 346 µL/min/mg

Question: And the Drug uptake (Rattus norvegicus)?
Answer: Bld

Question: And the Kp [30]?
Answer: 2

Question: What about the concentration at 4 h [31] of the same molecule?
Answer: 10 ng/mL

Question: What about the Cmax [32] of the same molecule?
Answer: 152 ng/g

Question: What about the hepatocyte CLint at 1 µM [33] of the same molecule?
Answer: > 277 µL/min/1e6 cells

Question: And the bioavailability [34]?
Answer: < 1%

Question: What about the MEC [35] of the same molecule?
Answer: > 25 µM

Question: And the AUC(0-t) at 72 h [36]?
Answer: 26.7 ng·h/mL
